S100A4 inh HTS: inhibitors of S100A4-myosin IIA peptide binding, primary screen, biochemical, fluorescence polarization, TAMRA-MyoIIA peptide; Protein S100-A4 (Homo sapiens), P26447; inhibition, % at 10.7 µM; hit rate 0.14% among 360,000; AID 652163, 2013;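 active = mean inhibition of at least 70% across replicates, with every replicate also reaching that level; inconclusive = mean inhibition reaches 70% but some replicates fall short; inactive = mean inhibition below 70%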
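Test system: S100A4 monomer protein; Medium: HEPES pH 7.2 with CaCl2, KCl, NaCl, DTT, Triton; Probe or stimulus: TAMRA-labelled myosin IIA heavy-chain peptide probe, 5 nM; Doses: one dose per compound; Times: polarization read 5 min after assay mix addition, stable 5–60 min; Benchmarks: neutral control DMSO, positive control TFP.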
CFTR F508del cor: F508del CFTR correction, initial screen, CFBE line, single point | AID 720511, 2013 | activity (quench increase), % at 7.58 µM | hit rate 0.36% among 350,000 | CFBE cells, YFP halide quenching; stimulated with forskolin plus potentiator P3; % fluorescence drop versus neutral controls;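 active = mean added fluorescence quench of at least 8% versus neutral control, with both replicates also reaching 8%; inconclusive = only one of the mean or replicate conditions met; inactive = mean below 8% and not both replicates reaching 8%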;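 note: cells transiently co-express mutant CFTR-F508del with the halide-sensitive YFP; corrector assay measuring rescue of mutant channel to the surface after 24 h compound exposure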
Ecoli rRNA inh: reduced GFP signal of wild-type E. coli, primary screen, bacterial rRNA inhibitor project, GFP/RFP fluorescence, OD600, single point. AID 720706, 2013. GFP signal change (wild-type ribosome), % (test concentration not listed). hit rate 1.6% among 350,000. E. coli WT GFP vs humanized-ribosome RFP mutants, 24 h; hits give low values; DMSO median 0, no signal -100;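 active = significant combined selectivity score with lowered wild-type GFP, culture density cut under 30%, mutant RFP and density less affected; inactive = any of these conditions unmet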
ERAP1 inh: human ERAP1 aminopeptidase inhibitors, primary screen, biochemical, single point, plate reader; AID 652197, 2013; inhibition, % at 10.7 µM; Endoplasmic reticulum aminopeptidase 1 (Homo sapiens), Q9NZ08; recombinant ERAP1, Leu-AMC fluorescence, 60 min; hit rate 0.15% among 340,000;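 active = mean replicate inhibition of at least 30%, or all replicates individually reaching that 30% level; inactive = mean below 30% and not every replicate reaching it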
SIRT5 inh: SIRT5 desuccinylase inhibitors, primary screen, biochemical, fluorescence imaging, single point, set 5 | NAD-dependent protein deacylase sirtuin-5, mitochondrial (Homo sapiens), Q9NXA8 | Purified SirT5, succinyl-peptide AMC, trypsin-coupled fluorescence | inhibition, % at 15 µM | hit rate 1.1% among 330,000 | AID 652115, 2013; in the data active = inhibition above about 15%; inconclusive = no clear call, values can overlap the other calls
HepG2 cytotox: cytotoxicity in HepG2 cells, dose response, cytotoxicity control, cell-based, CellTiter-Glo luminescence, cherry-pick, set 4; shares compounds with Ecoli rRNA inh; HepG2 viability, ATP luminescence, 72 h; activity change, negative = cytotoxicity, unspecified at 26 µM; 30 tested, under 10 active; AID 743480, 2014;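 active = compounds whose fitted half-maximal signal-loss concentration is at most twice their highest valid dose; inconclusive = flat curve with 30 to 70% signal loss, or poor fit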
AID977621: growth inhibition of wild-type GFP E. coli, dose response, H69 mutant RFP, cherry-pick; shares compounds with Ecoli rRNA inh; E. coli wild-type GFP strain growth, fluorescence, 24 h; activity change, negative = inhibition at 50 µM; 1,900 tested, under 10 active;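 active = Wild-type ribosome reporter drop at least double the humanized mutant ribosome reporter drop, growth loss under a set limit; inconclusive = no clear call, values can overlap the other calls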;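 note: wild-type GFP and H69 mutant RFP strains grown together 50/50 in each well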
AID977628: E. coli growth inhibition, wild-type GFP versus h24 humanized RFP strain, dose response, h24 mutant RFP vs wild-type GFP, cherry-pick; E. coli WT GFP strain growth, fluorescence, 24 h; activity change, negative = inhibition at 50 µM; 1,900 tested, under 10 active; shares compounds with Ecoli rRNA inh;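 active = compound lowering the normal-ribosome reporter at least twice as much as the humanized-ribosome reporter, growth loss under a set limit; inconclusive = no clear call, values can overlap the other calls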;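 note: wild-type GFP and h24 humanized RFP strains co-cultured 1 to 1 per well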
Hits are given with their value; n = inactive; u = inconclusive; x = not tested or not shown. Most compounds without a hit are left out; they make up all but 3.1% or so of the library.

SMILES	S100A4 inh HTS	CFTR F508del cor	Ecoli rRNA inh	ERAP1 inh	SIRT5 inh	AID977621	AID977628	others
CN(CC(=O)Nc1ccc(F)cc1)C(=O)COc1ccc([N+](=O)[O-])cc1Cl	n	n	-24	n	n	n	n
O=c1c(O[C@H]2O[C@@H](CO)[C@H](O)[C@@H](O)[C@@H]2O)c(-c2ccc(O)cc2)oc2cc(O)cc(O)c12	n	n	n	x	x	x	x
COc1ccc(NC(=O)Nc2ccc3c(c2)C(=O)N([C@H](C)CO)C[C@H](C)[C@H](CN(C)S(=O)(=O)c2ccccc2)OCCCC[C@H](C)O3)cc1	n	n	n	n	n	x	x
Cc1ccc(NC(=O)c2c(C)noc2-c2snnc2C)cc1	n	n	-21.9	n	n	x	u
COc1ccc(NC(=O)Nc2ccc3c(c2)C(=O)N([C@@H](C)CO)C[C@@H](C)[C@H](CN(C)S(=O)(=O)c2ccccc2)OCCCC[C@H](C)O3)cc1	n	n	n	n	n	x	x
COc1ccc(NC(=O)N(C)C[C@H]2OCCCC[C@@H](C)Oc3ccc(NC(=O)Cc4ccccc4)cc3C(=O)N([C@@H](C)CO)C[C@@H]2C)cc1	n	n	n	n	n	x	x
O=C(COC(=O)CCC(=O)c1ccc(F)cc1)NCCc1ccccc1	n	n	-21	n	x	n	x
Cc1ccc(CNS(=O)(=O)c2ccc3c(c2)NC(=O)CS3)cc1	n	n	-20	n	n	u	x
CNS(=O)(=O)c1cccc(C(=O)OCC(=O)c2c(N)n(C)c(=O)n(C)c2=O)c1	n	n	n	n	n	x	x
Cc1cccc(OCCC(=O)Nc2ccc(F)c(F)c2)c1	n	n	-41	n	n	n	x
Cc1ccc(S(=O)(=O)Nc2ccc3c(c2)C(=O)N([C@H](C)CO)C[C@H](C)[C@@H](CN(C)C(=O)NC(C)C)O3)cc1	x	n	n	x	x	x	x
O=C(C[C@@H]1CC[C@@H]2[C@H](COC[C@H](O)CN2C(=O)Nc2ccc(Cl)cc2)O1)N1CCCCC1	n	n	-22	n	n	x	u
COc1ccc(C(=O)NCC(c2ccco2)N2CCc3ccccc3C2)c(OC)c1 (stereo unspecified)	n	n	n	n	n	x	x
C[C@@H]1CN([C@@H](C)CO)C(=O)c2cc(/C=C/c3ccccc3)cnc2O[C@H]1CN(C)Cc1ccccc1	n	n	n	n	n	x	x
COCCN(C(=O)c1ccccc1F)c1nnc(-c2ccc(OC)cc2)s1	n	n	-24	n	n	n	u
COc1cccc(C#Cc2ccc3c(c2)[C@H]2[C@H](CCN2S(=O)(=O)c2ccc(C)cc2)[C@@H](CO)N3)c1	x	x	n	x	x	x	x
Cc1ccc(N=C2NC(=O)/C(=C/c3cccn3C)S2)c(C)c1	n	n	n	n	n	x	x
O=C(NCC1CC1)[C@@H]1[C@@H](CO)[C@@H]2Cn3c(ccc(-c4ccc(F)cc4)c3=O)[C@H]1N2	n	n	n	n	n	x	x
O=C(NCCOc1ccc(Cl)cc1)C1CCCCC1	n	n	n	n	n	x	x

Compound activity from PubChem.
